Screens from PubChem.
ERAP1 HTS inh = ERAP1 (human) enzyme inhibition; Q9NZ08; recombinant ERAP1, Leu-AMC fluorescence, 60 min; inhibition, % at 10.7 µM; 0.15% of 340,000 active; AID 652197;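 active = mean replicate inhibition of at least 30%, or all replicates individually reaching that 30% level; inactive = mean below 30% and not every replicate reaching it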;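 note: 0% = neutral control wells and 100% = L-leucinethiol positive control wells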
Cneo AK release = causes C. neoformans cell lysis. adenylate kinase release luminescence, 4 h; normalised: neutral wells 0, clomiphene wells 100. lysis activity, % at 15 µM. 0.2% of 360,000 active;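 active = mean lysis activity across replicates of at least 80%, whatever share of replicates individually reach that level; inactive = mean lysis activity below 80%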
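Assay system: C. neoformans cells. Amount: yeast cell density of 5 × 10^6 cells/mL. Technique: AK luminescence. Buffer or medium: YPD. Times: static 4 h at 37 °C with compound, 1 h detection. Dosing: single-point compound dose. Read-out: lysis from increased AK signal.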
FGF22 binding = shifts melting point of recombinant human FGF22. recombinant FGF22 thermal shift, SYPRO orange fluorescence; percent of sucrose octasulfate shift, DMSO zero. activity (Tm shift, normalised), % at 9.99 µM. 1.5% of 340,000 active. AID 651658;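 active = mean Tm shift, scaled 0 neutral to 100 positive control, at about 1.3% or above, every replicate too, limit read from the data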
Target sequence (Q9HCT0 whole entry, looked up): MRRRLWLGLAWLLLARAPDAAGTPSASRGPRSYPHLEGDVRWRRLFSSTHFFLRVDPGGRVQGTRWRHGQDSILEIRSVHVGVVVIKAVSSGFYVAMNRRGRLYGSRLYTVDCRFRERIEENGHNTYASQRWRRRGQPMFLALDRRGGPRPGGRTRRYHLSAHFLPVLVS
Ecoli rRNA inh = inhibitors of bacterial rRNA selective over humanized ribosomes. E. coli WT GFP vs humanized-ribosome RFP mutants, fluorescence, 24 h; active compounds read low; DMSO median 0, no signal -100. GFP signal change (wild-type ribosome), % (test concentration not listed). 1.6% of 350,000 active. AID 720706;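 active = significant combined selectivity score with lowered wild-type GFP, culture density cut under 30%, mutant RFP and density less affected; inactive = any of these conditions unmet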
PGC1a acetyl inh = PGC1a acetylation modulation, inhibitor mode. U2OS PGC1a acetylation, AlphaScreen anti-acetyl-lysine; with virally co-expressed GCN5 acetyltransferase. inhibition, % at 15.6 µM. 0.17% of 350,000 active. AID 651687;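 active = every replicate shows inhibition of at least 40%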;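 note: 0% = neutral control wells and 100% = positive control wells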
HIV Env fusion = HIV envelope-mediated fusion inhibition | 1.1% of 360,000 active | AID 651610 | inhibition, % at 12.3 µM | HeLa-JRFL Env/CEM21 cell fusion, luciferase;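 active = mean replicate inhibition score of at least 50 and every replicate individually at or above 50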;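 note: 0% = plate neutral controls and 100% = maraviroc near 300 nM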
Numbers without * were called inactive; [ ] = dose if it differs, or a comment. Rows were chosen to be rich in hits. Some 3.5% of all compounds tested hit in one or more screens of this group.

How did Nc1c(Cl)cc2c(c1Oc1ccccc1)C(=O)c1ccccc1C2=O do in these assays?
Cneo AK release: 0; PGC1a acetyl inh: 3; HIV Env fusion: 125*

What do the screens show for `COc1ccc2c3c([nH]c2c1)[C@H](CO)N(CC1CC1)CC31CN(C(=O)NC2CCCC2)C1`?
ERAP1 HTS inh: -3; FGF22 binding: 0; Ecoli rRNA inh: 1; PGC1a acetyl inh: -2

What do the screens show for `Cc1[nH]c2ccccc2c1C(=O)C(=O)N1CCCc2ccccc21`?
ERAP1 HTS inh: 2; FGF22 binding: 0; HIV Env fusion: 1

How did COc1ccc(C(Nc2ccccn2)c2c(NC(=O)c3ccco3)sc(C)c2C)cc1 (stereo unspecified) do in these assays?
ERAP1 HTS inh: 0; FGF22 binding: 44*; Ecoli rRNA inh: -8; HIV Env fusion: -34

How did C[C@@H]1CN([C@@H](C)CO)C(=O)c2cc(N(C)C)ccc2O[C@@H](C)CCCCO[C@@H]1CN(C)Cc1ccc(C(=O)Nc2ccccc2N)cc1 do in these assays?
Ecoli rRNA inh: -4

What do the screens show for `CCc1c(C)c2cc(Cl)c(O)c(CN3CCCC3)c2oc1=O`?
ERAP1 HTS inh: 36*; Cneo AK release: 4; FGF22 binding: 0; Ecoli rRNA inh: 0; PGC1a acetyl inh: 4; HIV Env fusion: 8

How did CC1CCN(S(=O)(=O)c2ccc(Oc3ccc([N+](=O)[O-])cc3)cc2)CC1 do in these assays?
PGC1a acetyl inh: 54*; HIV Env fusion: 72*

Results for Fc1ccc(-n2cc(CNCCc3ccncc3)c(-c3ccccc3Cl)n2)cc1 ?
ERAP1 HTS inh: 12; Cneo AK release: 1; FGF22 binding: 0; Ecoli rRNA inh: -15; HIV Env fusion: 20

What do the screens show for `CN(CC(=O)Nc1cccc(F)c1)C(=O)CN1c2cccc3cccc(c23)S1(=O)=O`?
ERAP1 HTS inh: -5; Cneo AK release: 1; FGF22 binding: 0; Ecoli rRNA inh: -40*

What do the screens show for `NNC(=O)c1c[nH]c2ccc(OCc3ccccc3)cc12`?
FGF22 binding: 0; Ecoli rRNA inh: -27*; PGC1a acetyl inh: 4; HIV Env fusion: -13

Results for CCn1c2ccccc2c2nn(C)c(=N)nc21 ?
Cneo AK release: 1; HIV Env fusion: -24

Results for CCOC(=O)C1(Cc2ccc(Cl)cc2)CCN(C(=O)c2cc(C)nc(C)n2)CC1 ?
ERAP1 HTS inh: 1; Cneo AK release: 1; FGF22 binding: 43*; Ecoli rRNA inh: -15; PGC1a acetyl inh: 1; HIV Env fusion: 4

Results for COc1ccc(NC(=O)Nc2ccc3c(c2)C(=O)N([C@H](C)CO)C[C@H](C)[C@H](CN(C)C(=O)c2ccccc2)OCCCC[C@H](C)O3)cc1 ?
ERAP1 HTS inh: 0; Cneo AK release: 41; FGF22 binding: -1; Ecoli rRNA inh: -1; PGC1a acetyl inh: -10; HIV Env fusion: 61*[16.7 µM]

How did CCCC(=O)N1CC2(C1)CN(C(C)=O)[C@@H](CO)c1c2c2ccc(OC)cc2n1C do in these assays?
ERAP1 HTS inh: 1; FGF22 binding: 0; Ecoli rRNA inh: 4; PGC1a acetyl inh: 6

What do the screens show for `C[C@H]1CN([C@@H](C)CO)C(=O)c2cccc(NS(=O)(=O)c3ccccc3)c2O[C@H]1CN(C)Cc1ccc2c(c1)OCO2`?
ERAP1 HTS inh: -1; Cneo AK release: 52; FGF22 binding: 0; Ecoli rRNA inh: -2; PGC1a acetyl inh: -4

What do the screens show for `c1ccc2c(c1)CCN(c1ncnc3c1[nH]c1ccccc13)C2`?
Cneo AK release: -4; PGC1a acetyl inh: 10; HIV Env fusion: 87*

Results for c1ccc([C@H]2CN3C(=N2)Sc2ccccc23)cc1 ?
ERAP1 HTS inh: 1; Cneo AK release: -4; FGF22 binding: 45*; Ecoli rRNA inh: 3; PGC1a acetyl inh: -1

Results for O=C(O)c1c(C(=O)N2N=C3/C(=C/c4ccccc4)CCCC3C2c2ccccc2)cccc1[N+](=O)[O-] (stereo unspecified) ?
ERAP1 HTS inh: 5; FGF22 binding: -1; Ecoli rRNA inh: -12; HIV Env fusion: -6

What do the screens show for `CCN(CC)CCN1C(=O)C(=O)/C(=C(/O)c2ccc(S(=O)(=O)N3CCOCC3)cc2)C1c1ccc(C(C)C)cc1` (stereo unspecified)?
ERAP1 HTS inh: 0; Cneo AK release: 3; FGF22 binding: 0; Ecoli rRNA inh: 3; HIV Env fusion: -1

What do the screens show for `O=C(C[C@H]1C[C@H]2c3cc(NS(=O)(=O)c4ccc(F)cc4)ccc3O[C@H]2[C@@H](CO)O1)NC1CCCC1`?
ERAP1 HTS inh: -1; Cneo AK release: 1; FGF22 binding: 0; Ecoli rRNA inh: -3; PGC1a acetyl inh: -1; HIV Env fusion: -2[16.7 µM]

How did CC(=O)Nc1ccccc1OCC(=O)N(Cc1ccccc1)C(C)C do in these assays?
ERAP1 HTS inh: -6; Cneo AK release: 3; FGF22 binding: 0; Ecoli rRNA inh: 6; PGC1a acetyl inh: 20; HIV Env fusion: 61*

What do the screens show for `CCOC(=O)c1c(C)[nH]c(C(=O)COC(=O)/C=C/c2cccc(OC)c2OC)c1C`?
ERAP1 HTS inh: 0; Cneo AK release: 11; FGF22 binding: 0; Ecoli rRNA inh: 8; PGC1a acetyl inh: 6; HIV Env fusion: 34

What do the screens show for `Cc1cc(NC(=O)CSc2nc(=O)n3cccc(C)c3n2)no1`?
ERAP1 HTS inh: -2; Cneo AK release: 1; FGF22 binding: 1; Ecoli rRNA inh: 3; HIV Env fusion: -2

How did Cc1oc(-c2ccccc2)nc1C(=O)Nc1nccs1 do in these assays?
Cneo AK release: 2; PGC1a acetyl inh: -1; HIV Env fusion: -122

What do the screens show for `CC(=O)c1ccc(-c2cnc3c(NC=O)cc(-c4ccccc4Oc4ccccc4)cn23)cc1`?
ERAP1 HTS inh: 2; Cneo AK release: 6; FGF22 binding: 0; Ecoli rRNA inh: -11; HIV Env fusion: 56*

What do the screens show for `O=C(Nc1ccccc1)c1ccccc1NC(=O)c1ccccc1[N+](=O)[O-]`?
Cneo AK release: 1; FGF22 binding: 0; Ecoli rRNA inh: -20; PGC1a acetyl inh: -4; HIV Env fusion: -6

How did COc1cccc(/C=N/NC(=O)CCc2ccccc2)c1 do in these assays?
ERAP1 HTS inh: -2; Cneo AK release: -2; FGF22 binding: 0; Ecoli rRNA inh: -21*; PGC1a acetyl inh: 12
